Consider six compounds from PMC3134314 (ACS chemical neuroscience, 2011).

Assay [1] concerns voltage-gated Na+ channels in CAD cells. Format: cell-based. The conditions noted are these: for Maximal fraction of current unavailable by depolarization: 20 mV, control 0.42 ± 0.02.
Assay [2] shares this test system. Format: cell-based. Summed up: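 Steady-state fast inactivation in whole-cell clamped CAD cells used a 500 ms conditioning pulse. Test compound ranged 0.3–500 μM; control was DMSO vehicle. Recordings were taken 3–4 min after break-in and compared with drug-free cells. V1/2 and k came from single Boltzmann fits of each recording, averaged as mean ± SEM. n = 7 for V1/2, n = 6 for τinact. Student's t-test vs DMSO.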

The test system is the same in assay [3]. The experiment in a line: Frequency. The conditions noted are these: 10 Hz; for Pulse in the train at which use-dependent block was first observed: 30-pulse train. Format: cell-based. Summed up:
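CAD cells were whole-cell clamped at −80 mV and given a train of 30 pulses (20 ms to −10 mV) at 10 Hz, with test compound (100, 8.5 or 15 μM) or control. Available current was the peak at pulse N divided by the pulse 1 peak. 5–7 cells per condition, averaged ± SEM.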

For assay [4] the test system is unchanged. In words: Development of inhibition/slow inactivation of Na+ currents in CAD cells. Format: cell-based. The conditions noted are these: vehicle 0.52 ± 0.09.
For assay [5] the test system is unchanged. The experiment in a line: Recovery of Na+ channels from inactivation/block in CAD cells. Format: cell-based. To be noted: vs control. Summed up: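 CAD cells under whole-cell clamp, test compound (100, 8.5 or 15 μM) or control. Cells were held at −120 mV and depolarized to 0 mV, for 5 s (slow inactivation) or a 10 ms prepulse. They were then returned to −120 mV for a variable recovery interval before a test step to 0 mV. Sweeps ran at 0.5 Hz for short recoveries and slower for longer ones.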

For assay [6], the system named is formalin-induced pain, chronic (late-phase) inflammatory pain. In words: Formalin-induced pain model. It is filed as in vivo. To be noted: mouse, i.p., the lower the percent the more effective the compound.
The next assay relates to site 2 sodium channel. In words: Site 2 sodium channel binding. To be noted: 10 μM, Cerep, data not shown.
In a further assay the test system is E18 rat cortical neurons. In words: KCl-induced Ca2+ influx, Fura-2 imaging. The conditions noted are these: 100 μM, 46.5 mM KCl. Format: cell-based.
For assay [7], the system named is voltage-gated Na+ channels in CAD cells. The conditions noted are these: earlier study; cited from earlier work.
For assay [8] the test system is unchanged. To be noted: 30 μM; cited from earlier work.
The test system of assay [9] is tibial-nerve injury (TNI) mechanical hypersensitivity. The experiment in a line: Tibial-nerve injury. Format: in vivo, Sprague–Dawley rats. The conditions noted are these: rats, 10 mg/kg i.p.

“And” between values parts separate entries of the source, which are not always exact repeats. Identical values can stand only once. Like-named read-outs stand apart in the source and are kept apart here.

`COC[C@@H](NC(C)=O)C(=O)NCc1ccc(-c2cccc(F)c2)cc1` [(R)-11]: the “Maximal fraction of current unavailable by depolarization” value (“Maximal fraction of current unavailable” for short) in [1] (30 μM) is recorded as 0.94 ± 0.004. In assay [2] (30 μM), the “Shift in V1/2 of fast inactivation in the hyperpolarizing direction” value (“Shift … in the hyperpolarizing direction” for short) is 8.0 mV. Also, in [3] (15 μM), the “Peak current lower than control at the last pulse (pulse 30)” value (shortened to “Peak current lower than control”) was 45% and the “Pulse in the train at which use-dependent block was first observed” value (shortened to “Pulse in the train”) is 3 pulse. Besides, in assay [4] (15 μM), the “Fraction of current available at 8 s prepulse duration” value (“Fraction … at 8 s prepulse duration” below) was determined as 0.12 ± 0.04. Further, in assay [5] (15 μM), the “Time course of recovery from the 10-ms depolarization” value (“Time course of recovery” for short) was “not different from control”. Moreover, the “Recovery kinetics after 5 s depolarization (slow inactivation induced)” value (“Recovery kinetics” below) in assay [5] (15 μM, significant between 100 ms to 2 s) was “slowed recovery kinetics”. For the same compound, the “Protection vs control, chronic (late-phase) inflammatory pain” value in [6] (12 mg/kg) is listed as 97%. For the same compound, the “Displacement, site 2 sodium channel binding” value in the assay on site 2 sodium channel is listed as 31–46%.
Turning to `COC[C@H](NC(C)=O)C(=O)NCc1ccccc1` [(S)-4], in the assay on E18 rat cortical neurons, the “Inhibition of Ca2+ amplitude (KCl-induced Ca2+ influx)” value is 13.74 ± 1.26%. Besides, in assay [7], the “Inhibition of peak Na+ currents” value is recorded as “no inhibition”.
In the case of `COC[C@@H](NC(C)=O)C(=O)NCc1ccccc1` [(R)-4, Lacosamide, reference compound], in [3] (100 μM), the “Peak current lower than control” value is recorded as ~ 9% and the “Pulse in the train” value is recorded as around 19 pulse. Further, the “Fraction … at 8 s prepulse duration” value in assay [4] (100 μM) came to 0.32 ± 0.01. In assay [5] (100 μM), the “Time course of recovery” value is “not different from control”. In addition, the “Recovery kinetics” value in assay [5] (100 μM, significant between 100–512 ms) is “slowed recovery kinetics”. In addition, the “Inhibition of peak Na+ currents” value in [7] was ~ 40%. In addition, the “Shift in V1/2 of fast inactivation” value in assay [8] is 0.7 mV.
On to `COC[C@H](NC(C)=O)C(=O)NCc1ccc(OCc2cccc(F)c2)cc1` [(S)-7], for which, in assay [1] (500 μM (highest dose)), the “Fraction of current available at −50 mV” value is listed as “reduced the available current but not to the extent observed with (R)-7”. Further, the “Potential above which (more depolarized) slow inactivation was observed” value in assay [1] (5 s conditioning prepulses) is reported as above −80 mV. In addition, the “Maximal fraction of current unavailable” value in assay [1] (500 μM) is listed as 0.76 ± 0.02. For the same compound, the “Shift … in the hyperpolarizing direction” value in assay [2] (500 μM) came out at 19.9 mV.
Regarding `COC[C@@H](NC(C)=O)C(=O)NCc1ccc(COc2ccccc2F)cc1` [(R)-10], in [1], the “Fold lower IC50 for slow inactivation compared with (R)-4 (85 μM)” value worked out at 16 fold. In assay [1] (100 μM), the “Maximal fraction of current unavailable” value is reported as 0.90 ± 0.007. Also, in assay [2] (100 μM), the “Shift … in the hyperpolarizing direction” value is reported as 17.6 mV. The “Displacement, site 2 sodium channel binding” value in the assay with site 2 sodium channel is 31–46%.
In the case of `COC[C@@H](NC(C)=O)C(=O)NCc1ccc(OCc2cccc(F)c2)cc1` [(R)-7], the “Fraction of current available at −50 mV” value in assay [1] (30 μM, vs cells without drug) is reported as “significantly decreased the fraction of current available”. Moreover, the “Maximal fraction of current unavailable” value in assay [1] (30 μM) was 0.91 ± 0.01. In addition, the “Time constant for inactivation (τinact)” value in assay [2] (0.3 μM, DMSO 1.32 ± 0.12 ms) worked out at 0.73 ± 0.05 ms. Moreover, the “Shift … in the hyperpolarizing direction” value in assay [2] (30 μM) is ~ 21.4 mV and 21.4 mV. For the same compound, in [2] (30 μM, DMSO −63.2 ± 0.9 mV), the “V1/2 value for fast inactivation” value is −84.6 ± 1.2 mV. Further, in [3] (8.5 μM), the “Peak current lower than control” value was determined as 40% and the “Pulse in the train” value stood at 3 pulse. In assay [4] (8.5 μM), the “Fraction … at 8 s prepulse duration” value was found to be 0.20 ± 0.04. The “Time course of recovery” value in [5] (8.5 μM) is listed as “slight slowing”. The “Recovery kinetics” value in assay [5] (8.5 μM, significant between 100 ms to 2 s) is given as “slowed recovery kinetics”. For the same compound, the “Reversal of tactile hypersensitivity” value in assay [9] (14 days after TNI, 1 hour after administration) was ~ 90%. The “Mechanical withdrawal thresholds 24 hours after injection” value in assay [9] (four weeks after TNI, 24 hours) was “returned to pre-drug levels”. Further, the “Protection vs control, chronic (late-phase) inflammatory pain” value in [6] (15 mg/kg) is on record as 44%.
